Data taken from publication PMC11494403 (Nature plants, 2024).

What was measured:
[1] = MST, binding to Alexa Fluor 647-labelled oligogalacturonide OG7–13^647; conditions: relative to wild-type RALF22
Summary of the method: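 Wild-type or mutant peptide, titrated from 200µM, against 40nM Alexa Fluor 647-labelled, fully demethylesterified 7-13mer oligogalacturonide. Incubated 10min at RT, then thermophoresis on a Monolith NT.115 at medium MST power and 80% LED excitation. Data kept only at S/N >5 with no aggregation or ligand-induced initial fluorescence change. Kd averaged over 3 independent experiments.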

root = conditions: RALF1-induced; cited from earlier work
RHs = conditions: 2 day exposure to exogenous RALF1; cited from earlier work

| fold reduction in affinity for OG7–13^647 [1] | Substance | root growth (root) | root hair length (RHs) |
| --- | --- | --- | --- |
| 5.2 fold | AQKKYISYGAMARNSVPCSARGASYYNCQAGAQANPYSRGCSTITRCRR [RALF22^R82A,R90A,R100A] |  |  |
|  | RALF1: exogenous RALF1 peptide of an earlier study (ATTKYISYQSLKRNSVPCSRRGASYYNCQNGAQANPYSRGCSKIARCRS; Protein RALF-like 1; UniProt Q9SRY3 72-120, looked up) | root growth inhibition | longer RHs |
